# Source: ChEMBL document CHEMBL4406809, “Design of balanced COX inhibitors based on anti-inflammatory and/or COX-2 inhibitory ascidian metabolites” (Eur J Med Chem, 2019)
# Activity calls are given as the source filed them. No cut-off for these calls is given here.
# Tests used:
# [1] = target: Transcription factor p65 (Mus musculus) (UniProt Q04207); assay: Inhibition of LPS-stimulated NFkappaB p65 nuclear translocation in mouse RAW264.7 cells retreated for 1 hrs followed by LPS addition and measured after 30 mins by Western blot analysis; assay type: cell-based
# Chain of Transcription factor p65 (Mus musculus) (Q04207 whole entry): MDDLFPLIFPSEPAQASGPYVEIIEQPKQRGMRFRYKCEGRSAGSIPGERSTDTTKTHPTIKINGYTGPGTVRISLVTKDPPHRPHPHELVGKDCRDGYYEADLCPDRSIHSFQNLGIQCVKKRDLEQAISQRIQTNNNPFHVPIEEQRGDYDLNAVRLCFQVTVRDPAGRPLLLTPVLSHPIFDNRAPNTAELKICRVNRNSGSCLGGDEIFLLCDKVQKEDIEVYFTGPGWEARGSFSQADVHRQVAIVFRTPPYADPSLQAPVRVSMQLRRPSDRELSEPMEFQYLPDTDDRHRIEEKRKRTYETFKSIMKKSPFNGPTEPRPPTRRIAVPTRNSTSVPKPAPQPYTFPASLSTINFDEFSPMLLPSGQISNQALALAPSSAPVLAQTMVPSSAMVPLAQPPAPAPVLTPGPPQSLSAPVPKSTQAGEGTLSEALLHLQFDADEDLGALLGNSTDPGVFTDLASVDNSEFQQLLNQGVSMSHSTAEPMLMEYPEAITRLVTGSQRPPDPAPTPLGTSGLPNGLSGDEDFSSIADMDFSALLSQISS
# RAW264.7 [2] = assay: Antiinflammatory activity against mouse RAW264.7 cells assessed as downregulation of LPS-stimulated iNOS protein expression at 20 uM pretreated for 1 hrs followed by LPS addition and measured after 24 hrs by Western blot analysis; assay type: functional, cell-based
# Procedure, shortened: (§1)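 Cells treated at various concentrations, then cultured with or without LPS (1 µg/mL) for 24 h; dexamethasone 10 µM as positive control. Lysates taken in buffer with protease/phosphatase inhibitors and protein quantified by BCA. Equal protein run on 10% SDS-PAGE, transferred to PVDF, blocked in TBS-T/5% milk, then primary antibodies overnight at 4°C and HRP anti-rabbit secondary. Mean ± SD, n=3.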
# RAW264.7 [3] = assay: Antiinflammatory activity against mouse RAW264.7 cells assessed as reduction in LPS-stimulated ROS production at 20 uM pretreated for 1 hrs followed by LPS addition and measured after 24 hrs by DCFH-DA dye based fluorescence assay; assay type: functional, cell-based
# Procedure, shortened: (§2)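 RAW264.7 cells at about 1×10^4 cells/well, grown 12 h, pretreated 1 h, then LPS 1 μg/mL for 24 h. Loaded with DCFH-DA at 100 μM final in FBS-free medium, 30 min at 37°C. After washing, fluorescence read at Ex 485/Em 520 nm on a plate reader; confocal imaging done in parallel dishes.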
# RAW264.7 [4] = assay: Antiinflammatory activity against mouse RAW264.7 cells assessed as downregulation of LPS-stimulated COX2 protein expression pretreated for 1 hrs followed by LPS addition and measured after 24 hrs by Western blot analysis; assay type: functional, cell-based; procedure, shortened: as §1
# RAW264.7 [5] = assay: Antiinflammatory activity against mouse RAW264.7 cells assessed as downregulation of LPS-stimulated COX2 protein expression at 20 uM pretreated for 1 hrs followed by LPS addition and measured after 24 hrs by Western blot analysis; assay type: functional, cell-based; procedure, shortened: as §1
# RAW264.7 [6] = assay: Antiinflammatory activity against mouse RAW264.7 cells assessed as decrease in LPS-stimulated IL6 production pretreated for 1 hrs followed by LPS addition and measured after 24 hrs by sandwich ELISA; assay type: functional, cell-based
# Procedure, shortened: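 RAW264.7 cells seeded at about 1×10^4 cells/well and grown 12 h. Pretreated 1 h with 2.5, 5 or 10 μM, then LPS 100 ng/mL added: 24 h for IL-6, 3 h for TNF-α. Cytokines in the medium quantified by sandwich ELISA, A450. Representative of three independent experiments.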
# RAW264.7 [7] = assay: Antiinflammatory activity against mouse RAW264.7 cells assessed as reduction in LPS-stimulated ROS production pretreated for 1 hrs followed by LPS addition and measured after 24 hrs by DCFH-DA dye based fluorescence assay; assay type: functional, cell-based; procedure, shortened: as §2
# [8] = Cytotoxicity against rat Ac2F cells assessed as reduction in cell viability up to 50 uM incubated of WST assay; assay type: cell-based
# Procedure, shortened: (§3)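 Cells seeded at 1.0×10^4 cells/well, grown 12 h in DMEM with 10% FBS, then exposed 24 h to 10, 25 or 50 μM; medium-only controls. WST reagent added for 1 h at 37°C and absorbance read at 450 nm. Cells in exponential phase.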
# [9] = target: T1, Prostaglandin G/H synthase 2 (Homo sapiens) (UniProt P35354); assay: Inhibition of recombinant human COX2 at 30 uM using arachidonic acid as substrate pretreated for 5 mins followed by substrate addition and measured after 2 mins by fluorescence based enzyme immunoassay
# T1 sequence (whole entry): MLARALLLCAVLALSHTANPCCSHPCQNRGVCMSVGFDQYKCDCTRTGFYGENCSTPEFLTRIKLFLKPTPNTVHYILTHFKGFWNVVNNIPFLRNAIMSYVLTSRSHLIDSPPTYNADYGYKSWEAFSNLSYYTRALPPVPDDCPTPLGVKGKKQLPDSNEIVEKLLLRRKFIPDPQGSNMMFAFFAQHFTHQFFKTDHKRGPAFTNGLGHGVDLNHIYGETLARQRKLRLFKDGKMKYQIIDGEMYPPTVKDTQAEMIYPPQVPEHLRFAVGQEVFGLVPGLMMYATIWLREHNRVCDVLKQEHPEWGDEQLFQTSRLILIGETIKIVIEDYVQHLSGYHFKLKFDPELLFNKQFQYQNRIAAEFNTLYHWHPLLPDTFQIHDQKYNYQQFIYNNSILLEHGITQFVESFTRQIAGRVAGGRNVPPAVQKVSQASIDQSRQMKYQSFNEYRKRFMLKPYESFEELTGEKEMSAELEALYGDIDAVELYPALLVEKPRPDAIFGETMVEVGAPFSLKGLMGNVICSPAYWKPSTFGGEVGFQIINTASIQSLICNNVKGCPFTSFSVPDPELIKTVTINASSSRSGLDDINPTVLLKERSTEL
# [10] = target: Transcription factor p65 (Mus musculus) (UniProt Q04207); assay: Inhibition of LPS-induced NFkappaB p65 nuclear translocation in mouse RAW264.7 cells at 20 uM preincubated for 1 hrs followed by LPS-stimulation and measured after 24 hrs by DAPI staining based confocal microscopic method; assay type: cell-based
# RAW264.7 [11] = assay: Antiinflammatory activity against mouse RAW264.7 cells assessed as downregulation of LPS-stimulated iNOS protein expression pretreated for 1 hrs followed by LPS addition and measured after 24 hrs by Western blot analysis; assay type: functional, cell-based; procedure, shortened: as §1
# [12] = target: T2, I-kappa-B kinase (Mus musculus) (UniProt Q60680+O88351+O88522); assay: Inhibition of LPS-stimulated IKK phosphorylation in mouse RAW264.7 cells assessed as decrease in IkappaBalpha phosphorylation level at 5 to 20 uM pretreated for 1 hrs followed by LPS addition and measured after 30 mins by Western blot analysis; assay type: cell-based
# [13] = target: T3, Prostaglandin G/H synthase 2 (Mus musculus) (UniProt Q05769); assay: Inhibition of COX2 in mouse RAW264.7 cells assessed as decrease in LPS-stimulated PGE2 production pretreated for 1 hrs followed by LPS addition and measured after 24 hrs by sandwich ELISA; assay type: cell-based
# T3 sequence (whole entry): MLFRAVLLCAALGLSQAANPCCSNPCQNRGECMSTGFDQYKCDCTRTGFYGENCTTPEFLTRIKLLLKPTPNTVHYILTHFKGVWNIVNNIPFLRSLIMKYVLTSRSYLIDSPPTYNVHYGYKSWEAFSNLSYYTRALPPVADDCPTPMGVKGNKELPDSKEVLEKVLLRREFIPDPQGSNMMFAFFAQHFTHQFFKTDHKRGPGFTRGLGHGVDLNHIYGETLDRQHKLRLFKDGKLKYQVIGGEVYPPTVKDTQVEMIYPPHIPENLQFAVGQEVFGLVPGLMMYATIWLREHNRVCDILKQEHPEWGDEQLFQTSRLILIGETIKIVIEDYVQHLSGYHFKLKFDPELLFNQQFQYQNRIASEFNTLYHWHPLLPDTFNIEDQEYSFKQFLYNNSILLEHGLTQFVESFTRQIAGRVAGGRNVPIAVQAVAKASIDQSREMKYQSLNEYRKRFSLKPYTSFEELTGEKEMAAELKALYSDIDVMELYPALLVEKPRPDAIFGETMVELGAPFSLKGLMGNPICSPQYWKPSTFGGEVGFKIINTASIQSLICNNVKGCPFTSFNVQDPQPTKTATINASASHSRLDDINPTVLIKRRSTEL
# Procedure, shortened: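 RAW264.7 cells at about 1×10^4 cells/well, grown 12 h. Pretreated 1 h at 2.5, 5 or 10 μM, then stimulated with LPS 100 ng/mL for 24 h. PGE2 in the medium measured by PGE2 express ELISA, absorbance at 415 nm. Representative of three independent experiments.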
# RAW264.7 [14] = assay: Cytotoxicity against mouse RAW264.7 cells assessed as reduction in cell viability up to 50 uM incubated of WST assay; assay type: cell-based; procedure, shortened: as §3
# [15] = target: T4, Prostaglandin G/H synthase 1 (Ovis aries) (UniProt P05979); assay: Inhibition of ovine COX1 at 30 uM using arachidonic acid as substrate pretreated for 5 mins followed by substrate addition and measured after 2 mins by fluorescence based enzyme immunoassay
# T4 sequence (whole entry): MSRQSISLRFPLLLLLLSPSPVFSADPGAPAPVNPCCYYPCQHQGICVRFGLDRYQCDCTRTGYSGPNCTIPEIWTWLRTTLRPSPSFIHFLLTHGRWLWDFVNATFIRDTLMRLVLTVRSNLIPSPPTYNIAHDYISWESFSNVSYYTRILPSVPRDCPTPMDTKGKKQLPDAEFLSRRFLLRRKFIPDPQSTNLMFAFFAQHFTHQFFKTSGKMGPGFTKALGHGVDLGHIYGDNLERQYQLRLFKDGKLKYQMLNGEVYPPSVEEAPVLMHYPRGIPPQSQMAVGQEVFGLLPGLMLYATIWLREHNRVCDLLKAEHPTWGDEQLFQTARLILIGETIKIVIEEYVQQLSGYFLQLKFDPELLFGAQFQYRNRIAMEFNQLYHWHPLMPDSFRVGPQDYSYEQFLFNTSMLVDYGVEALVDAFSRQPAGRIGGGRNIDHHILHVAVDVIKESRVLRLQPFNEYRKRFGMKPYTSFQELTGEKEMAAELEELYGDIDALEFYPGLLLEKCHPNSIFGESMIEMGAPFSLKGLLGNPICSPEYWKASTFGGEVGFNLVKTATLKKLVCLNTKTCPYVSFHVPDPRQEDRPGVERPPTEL
# L929 = assay: Cytotoxicity against mouse L929 cells assessed as reduction in cell viability up to 50 uM incubated of WST assay; assay type: cell-based; procedure, shortened: as §3
# RAW264.7 [16] = assay: Antiinflammatory activity against mouse RAW264.7 cells assessed as decrease in LPS-stimulated TNFalpha production pretreated for 1 hrs followed by LPS addition and measured after 24 hrs by sandwich ELISA; assay type: functional, cell-based
# [17] = target: T2, I-kappa-B kinase (Mus musculus); assay: Inhibition of LPS-stimulated IKK phosphorylation in mouse RAW264.7 cells at 5 to 20 uM pretreated for 1 hrs followed by LPS addition and measured after 30 mins by Western blot analysis; assay type: cell-based
# RAW264.7 [18] = assay: Antiinflammatory activity against mouse RAW264.7 cells assessed as inhibition of LPS-stimulated NO production pretreated for 1 hrs followed by LPS addition and measured after 24 hrs by Griess reagent based assay; assay type: functional, cell-based
# Procedure, shortened: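 RAW264.7 cells at about 1×10^4 cells/well, grown 12 h. Pretreated 1 h at 2.5, 5 or 10 μM, then LPS 25 ng/mL for 24 h. Supernatant mixed 1:1 with Griess reagent for 15 min at 37°C in the dark, A520 read. Nitrite quantified against 0–100 μM sodium nitrite standards.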
# RAW264.7 [19] = assay: Antiinflammatory activity against mouse RAW264.7 cells assessed as downregulation of LPS-stimulated iNOS protein expression at 10 uM pretreated for 1 hrs followed by LPS addition and measured after 24 hrs by Western blot analysis; assay type: functional, cell-based
# Procedure, shortened: (§4)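 RAW264.7 macrophages (DMEM, 10% heat-inactivated FBS, 37 °C, 5% CO2) pretreated with compound, then cultured with or without LPS 1 µg/mL for 24 h. Lysates in buffer with protease/phosphatase inhibitors, BCA-normalised, 10% SDS-PAGE, PVDF transfer, milk/TBS-T block, primary antibody overnight at 4 °C, HRP anti-rabbit secondary, chemiluminescence. Dexamethasone 10 µM positive control; mean ± SD of three independent experiments.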
# RAW264.7 [20] = assay: Antiinflammatory activity against mouse RAW264.7 cells assessed as downregulation of LPS-stimulated COX2 protein expression at 10 uM pretreated for 1 hrs followed by LPS addition and measured after 24 hrs by Western blot analysis; assay type: functional, cell-based; procedure, shortened: as §4
compound,measurement,setting,value
N#Cc1ccc(/C=N/NC(=O)c2cn(Cc3ccc(Cl)cc3)c3ccccc23)cc1,inhibition,[1],Dose-dependent effect
same,Activity,RAW264.7 [2],Active
same,Activity,RAW264.7 [3],Active
same,Activity,RAW264.7 [4],Dose-dependent effect
same,Activity,RAW264.7 [5],Active
same,Activity,RAW264.7 [6],Dose-dependent effect
same,Activity,RAW264.7 [7],Dose-dependent effect
same,Activity,[8],Non-Toxic
same,inhibition,[9],Active
same,inhibition,[10],Active
same,Activity,RAW264.7 [11],Dose-dependent effect
same,inhibition,[12],Active
same,inhibition,[13],Active
same,Activity,RAW264.7 [14],Non-Toxic
same,inhibition,[15],Active
same,Activity,L929,Non-Toxic
same,Activity,RAW264.7 [16],Dose-dependent effect
same,inhibition,[17],Active
same,inhibition,RAW264.7 [18],Dose-dependent effect
C[C@@H]1C[C@H]2[C@@H]3CCC4=CC(=O)C=C[C@]4(C)[C@@]3(F)[C@@H](O)C[C@]2(C)[C@@]1(O)C(=O)CO,Activity,RAW264.7 [19],Active
same,Activity,RAW264.7 [20],Active
CCCCC/C=N/NC(=O)c1cn(Cc2ccc(Cl)cc2)c2ccccc12,inhibition,[9],Active
same,inhibition,[15],Active
O=C(N/N=C/c1ccco1)c1cn(Cc2ccc(Cl)cc2)c2ccccc12,inhibition,[9],Active
same,inhibition,[15],Active
O=C(O)Cc1ccccc1Nc1c(Cl)cccc1Cl,Activity,RAW264.7 [3],Active
